Active and inactive are the calls of the source. The rule behind the calls is not given here.

The values that follow come from ChEMBL document CHEMBL1157792, “Pachycladins A-E, prostate cancer invasion and migration inhibitory Eunicellin-based diterpenoids from the red sea soft coral Cladiella pachyclados” (J Nat Prod, 2010).

What all share (format): functional, cell-based
The subject of assay [1] is PC-3. Kind of assay: Antimigratory activity against human PC3 cells at 200 uM by wound-healing assay. The procedure, abridged: (§1)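 Confluent PC-3 monolayers (>90%) in RPMI with 10% FBS, scratched with a pipet tip, washed with PBS, then given compound in DMSO, in triplicate, with DMSO vehicle control. Incubated 24 h serum-starved at 37 °C, fixed and stained with Diff Quick. Migrated cells counted in three or more random 400× fields; mean (SEM) per field.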

Assay [2] has as its system PC-3. Kind of assay: Antimigratory activity against human PC3 cells at 50 uM by wound-healing assay. The procedure, abridged:
as §1

Assay [3] has as its system PC-3. The assay can be described thus: Antiinvasive activity against human PC3 cells at 50 uM by cultrex cell invasion assay. The procedure, abridged: (§2)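 PC-3 cells (50 000 per well) in serum-free RPMI seeded into the top chamber of wells coated with basement membrane extract (4 h, 37 °C), with compound in the top chamber. Lower chamber: RPMI with 10% FBS, fibronectin and N-formyl-met-leu-phe (10 nM) as chemoattractants. After 24 h at 37 °C, invaded cells stained with calcein-AM for 1 h; fluorescence read at ex 485/em 520 nm.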

Assay [4] concerns PC-3. Kind of assay: Antiinvasive activity against human PC3 cells at 10 uM by cultrex cell invasion assay. The procedure, abridged:
as §2

Assay [5] deals with PC-3. The assay can be described thus: Antimigratory activity against human PC3 cells at 10 uM by wound-healing assay. The gist of the method: as §1
The subject of assay [6] is PC-3. Kind of assay: Antiproliferative activity against human PC3 cells at 50 uM after 96 hrs by MTT assay. The procedure, abridged:
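PC-3 cells (8 × 10^3 per well) allowed to attach for 24 h, then given serum-free RPMI with compound at 50, 20, 10 or 5 µM for 96 h at 37 °C, 5% CO2. MTT added for 4 h, formazan solubilized, absorbance read at 550 nm. Cell number taken from a hemocytometer-based standard curve; IC50 obtained by nonlinear regression of log concentration against cells/well.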

With `O=C1NC(=O)/C(=C/c2ccc(O)cc2)N1`, the outcome in the assay on PC-3 [1] was Active.
Take `C=C1C[C@H]2O[C@H]([C@@H]3[C@@H](C(C)C)[C@H](O)C[C@@](C)(OC(=O)CCC)[C@@H]32)[C@](C)(OC(C)=O)CC[C@@H]1O`: the outcome in the assay with PC-3 [2] was Active.
On the same count and under the same terms, in the case of `C=C1CC[C@H](C(C)C)[C@@H]2[C@H]1[C@H]1C/C(C)=C\CC[C@@](C)(O)[C@@H]2O1` it was “Active”.
On the same count and under the same terms, the entry for `C=C1C[C@H]2O[C@H]([C@@H]3[C@@H](C(C)C)[C@H](O)C[C@@](C)(OC(C)=O)[C@@H]32)[C@](C)(OC(C)=O)CC[C@@H]1O` is “Active”.
Regarding `CC(=O)O[C@]1(C)CC[C@H](C(C)C)[C@@H]2[C@H]1[C@H]1C[C@]3(C)CCC[C@@](C)(O3)[C@@H]2O1`, the result in the assay with PC-3 [2] and with PC-3 [3] was Active.
`CC(=O)O[C@]1(C)CC[C@H](C(C)C)[C@@H]2[C@H]1[C@H]1C[C@](C)(O)[C@@H](O)CC[C@@](C)(OC(C)=O)[C@@H]2O1`: the outcome in the assay on PC-3 [4] was Active. In addition, in the assay on PC-3 [5], the Activity_index result was “Active”.
Regarding `C=C1CC[C@H](C(C)C)[C@@H]2[C@H]1[C@@H]1CC(=C)[C@@H](O)CC[C@](C)(O)[C@H]2O1`, in the assay on PC-3 [2], the outcome was Active.
On the same count and under the same terms, the entry for `C=C1CC[C@H](C(C)C)[C@@H]2[C@H]1[C@H]1CC(=C)[C@@H](O)CC[C@@](C)(OC(C)=O)[C@@H]2O1` is “Active”.
On the same count and under the same terms, in the case of `C=C1CC[C@H](C(C)C)[C@@H]2[C@H]1[C@H]1CC(=C)[C@@H](OC(C)=O)CC[C@@](C)(O)[C@@H]2O1` it was “Active”; in that of `C=C1CC[C@H](C(C)C)[C@@H]2[C@H]1[C@H]1C[C@](C)(O)[C@@H](O)CC[C@@](C)(OC(C)=O)[C@@H]2O1`, “Active”.
On the same count and under the same terms, in the case of `C=C1CC[C@H](C(C)C)[C@@H]2[C@H]1[C@H]1CC(=C)[C@]3(O)CC[C@@](C)(O3)[C@@H]2O1` it was “Active”.
Consider `C=C1CC[C@H](C(C)C)[C@@H]2[C@H]1[C@H]1C[C@](C)(O)[C@@H](O)CC[C@@](C)(O)[C@@H]2O1`, for which the outcome in the assay with PC-3 [2] and in the assay on PC-3 [3] was Active.
As for `C=C1CC[C@H](C(C)C)[C@@H]2[C@H]1[C@H]1C[C@](C)(O)[C@@H](OC)CC[C@@](C)(O)[C@@H]2O1`, the outcome in the assay with PC-3 [2] and in the assay with PC-3 [3] was Active.
Consider `CCCC(=O)O[C@]1(C)CC[C@H](C(C)C)[C@@H]2[C@H]1[C@H]1C[C@](C)(O)[C@@H](O)CC[C@@](C)(OC(C)=O)[C@@H]2O1`, for which the outcome in the assay with PC-3 [2] and in the assay on PC-3 [3] was Active. In the assay with PC-3 [6], the result was inactive.
`C=C1C[C@H]2O[C@H]([C@H]3[C@@H]2[C@](C)(OC(C)=O)CC[C@@H]3C(C)C)[C@@]2(C)CC[C@]1(O)O2`: the result in the assay with PC-3 [2] was Active.
The same measure, in the same setting: the entry for `C=C1CC[C@H](C(C)C)[C@@H]2[C@H]1[C@H]1CC(=C)[C@@H](OC(C)=O)CC[C@@](C)(OC(C)=O)[C@@H]2O1` is “Active”.
